# Source: BindingDB's records for doi:10.1021/jm960153q (Rhône-Poulenc Rorer, 1996)
# Molecular target: Low-density lipoprotein receptor (Homo sapiens, UniProt P01130)
# Test: Concentration at which one-half the maximum Low density lipoprotein receptor up-regulation is observed in HepG2 cells
# In short: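 HepG2 cells in 96-well plates at 10 000 cells/well, grown 3 days to 80% confluence. Compounds added in DMEM with 1% BSA for 24 h at several concentrations. Formaldehyde-fixed cells probed with MAC-C7 (0.5 µg/mL, 60 min, 4 °C), then alkaline phosphatase-linked anti-mouse IgG, then fluorogenic substrate. EC50 is the concentration giving half-maximal upregulation, determined only when upregulation at 3 µM exceeded 40%. Five replicates.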
# Low-density lipoprotein receptor, sequence (P01130 whole entry): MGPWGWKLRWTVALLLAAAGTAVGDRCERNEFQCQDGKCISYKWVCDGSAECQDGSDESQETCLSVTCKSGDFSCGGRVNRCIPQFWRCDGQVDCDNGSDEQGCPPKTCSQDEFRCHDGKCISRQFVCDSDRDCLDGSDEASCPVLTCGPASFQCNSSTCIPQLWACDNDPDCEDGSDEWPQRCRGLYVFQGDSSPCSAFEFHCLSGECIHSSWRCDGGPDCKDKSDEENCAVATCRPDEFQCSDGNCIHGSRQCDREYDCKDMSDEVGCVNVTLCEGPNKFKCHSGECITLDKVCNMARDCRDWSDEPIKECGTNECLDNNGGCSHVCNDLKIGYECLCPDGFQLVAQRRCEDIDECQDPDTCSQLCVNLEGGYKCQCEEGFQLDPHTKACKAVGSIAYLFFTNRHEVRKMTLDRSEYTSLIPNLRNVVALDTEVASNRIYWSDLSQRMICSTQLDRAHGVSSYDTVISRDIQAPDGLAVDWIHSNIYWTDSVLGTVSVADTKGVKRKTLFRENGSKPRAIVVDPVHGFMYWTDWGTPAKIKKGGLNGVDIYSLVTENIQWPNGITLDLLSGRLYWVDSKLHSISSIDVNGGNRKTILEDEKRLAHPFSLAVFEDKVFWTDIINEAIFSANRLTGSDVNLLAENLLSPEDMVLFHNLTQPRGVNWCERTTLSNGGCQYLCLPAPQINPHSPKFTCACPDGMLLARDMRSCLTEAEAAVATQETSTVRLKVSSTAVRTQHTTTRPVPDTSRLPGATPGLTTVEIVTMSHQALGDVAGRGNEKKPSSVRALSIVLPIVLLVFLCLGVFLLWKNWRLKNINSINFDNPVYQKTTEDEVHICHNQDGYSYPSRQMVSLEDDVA
row,EC50,Structure (SMILES)
1,2 µM,Cc1ccc(C(=O)CCCC2CCCCC2)cc1NC(=O)c1cccnc1 [N-[5-(4-Cyclohexyl-butyryl)-2-methyl-phenyl]-nicotinamide]

# Molecular target: not listed separately
# Test: Concentration at which one-half of the maximum Low density lipoprotein receptor is upregulated in HepG2 cells
row,EC50,Structure (SMILES)
1,0.7 µM,Cc1ccc(NC(=O)CCC2CCCCC2)cc1-c1nc2ccc(O)cc2[nH]1 [3-Cyclohexyl-N-[3-(5-hydroxy-1H-benzoimidazol-2-yl)-4-methyl-phenyl]-propionamide]
2,1.3 µM,Cc1ccc2nc(-c3cc(NC(=O)CCC4CCCCC4)ccc3C)[nH]c2c1 [3-Cyclohexyl-N-[4-methyl-3-(5-methyl-1H-benzoimidazol-2-yl)-phenyl]-propionamide]
3,3.8 µM,Cc1ccc(NC(=O)CCC2CCCCC2)cc1NC(=O)c1ccc(N)cc1 [4-Amino-N-[5-(3-cyclohexyl-propionylamino)-2-methyl-phenyl]-benzamide]
4,7 µM,Cc1ccc(NC(=O)CCC2CCCCC2)cc1C(=O)Nc1ccc(O)cc1 [5-(3-Cyclohexyl-propionylamino)-N-(4-hydroxy-phenyl)-2-methyl-benzamide]
5,2.5 µM,CC(=O)Oc1ccc(C(=O)Nc2cc(NC(=O)CCC3CCCCC3)ccc2C)cc1 [Acetic acid 4-[5-(3-cyclohexyl-propionylamino)-2-methyl-phenylcarbamoyl]-phenyl ester]
6,2 µM,Cc1ccc(C(=O)NCCC2CCCCC2)cc1NC(=O)c1ccc(O)cc1 [N-(2-Cyclohexyl-ethyl)-3-(4-hydroxy-benzoylamino)-4-methyl-benzamide]
7,1.3 µM,Cc1ccc(NC(=O)CCC2CCCCC2)cc1-c1nc2ccccc2[nH]1 [N-[3-(1H-Benzoimidazol-2-yl)-4-methyl-phenyl]-3-cyclohexyl-propionamide]
8,0.7 µM,"Cc1ccc(NC(=O)CCC2CCCCC2)cc1/C=C(\C#N)c1ccc2c(c1)OCO2 [N-[3-((Z)-2-Benzo[1,3]dioxol-5-yl-2-cyano-vinyl)-4-methyl-phenyl]-3-cyclohexyl-propionamide]"
9,1 µM,Cc1ccc(NC(=O)CCC2CCCCC2)cc1/C=C(\C#N)c1cccnc1 [N-[3-((Z)-2-Cyano-2-pyridin-3-yl-vinyl)-4-methyl-phenyl]-3-cyclohexyl-propionamide]
10,2 µM,Cc1ccc(NC(=O)CCC2CCCCC2)cc1NC(=O)c1cccc(O)c1 [N-[5-(3-Cyclohexyl-propionylamino)-2-methyl-phenyl]-3-hydroxy-benzamide]
11,1.7 µM,Cc1ccc(NC(=O)CCC2CCCCC2)cc1NC(=O)c1ccc(O)cc1 [N-[5-(3-Cyclohexyl-propionylamino)-2-methyl-phenyl]-4-hydroxy-benzamide]
12,7.6 µM,Cc1ccc(NC(=O)CCC2CCCCC2)cc1NC(=O)c1ccc(CO)cc1 [N-[5-(3-Cyclohexyl-propionylamino)-2-methyl-phenyl]-4-hydroxymethyl-benzamide]
13,2 µM,Cc1ccc(NC(=O)CCC2CCCCC2)cc1NC(=O)c1ccccc1 [N-[5-(3-Cyclohexyl-propionylamino)-2-methyl-phenyl]-benzamide]
14,1.2 µM,Cc1ccc(NC(=O)CCC2CCCCC2)cc1NC(=O)c1cccnc1 [N-[5-(3-Cyclohexyl-propionylamino)-2-methyl-phenyl]-nicotinamide]
15,4 µM,Cc1ccc(NC(=O)CCCC2CCCCC2)cc1NC(=O)c1ccc(O)cc1 [N-[5-(4-Cyclohexyl-butyrylamino)-2-methyl-phenyl]-4-hydroxy-benzamide]
